Measurements from ChEMBL document CHEMBL3526060, “Impact of hydrolysis-mediated clearance on the pharmacokinetics of novel anaplastic lymphoma kinase inhibitors” (Drug Metab Dispos, 2013).

Columns and labels:
[1] = Drug metabolism in CD-1 mouse NADPH-fortified liver microsomes assessed as hydrolysis metabolite formation rate by LC-MS/MS analysis; assay type: ADME; details: for Km: read-out: Km(app)
Summary of the method: (§1)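 Mouse liver microsomes 0.25 mg/mL in 0.1 M phosphate pH 7.4, with or without 1 mM NADPH, substrate 0.0023–5 µM; sampling to 40 min into acetonitrile/IS, LC-MS/MS depletion. Hydrolysis Vmax/Km solved from no-NADPH incubations, then NADPH-dependent constants; metabolite formation rate simulated from fitted constants; duplicates.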

[2] = Plasma clearance in CD-1 mouse at 2 mg/kg, iv administered as single bolus dose by LC-MS/MS analysis; assay type: ADME, organism-based; set-up: dose 2 mg/kg, route intravenous
Summary of the method: (§2)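 Single 2 mg/kg IV bolus via lateral tail vein to male CD-1 mice. Mice euthanized at 0.083–24 h, 3 per time point (27 animals); cardiac-puncture blood into heparin on ice, plasma spun at 4 °C and immediately extracted with acetonitrile/0.1% formic acid plus IS, LC-MS/MS. Noncompartmental CL = Dose/AUC0–inf, t1/2 = 0.693/k, Vss from AUMC/AUC, MRT = Vss/CL.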

[3] = AUC (0 to infinity) in CD-1 mouse at 2 mg/kg, iv administered as single bolus dose by LC-MS/MS analysis; assay type: ADME, organism-based; set-up: time infinity, dose 2 mg/kg, route intravenous; details: plasma; summary of the method: as §2
[4] = Volume of distribution at steady state in CD-1 mouse at 2 mg/kg, iv administered as single bolus dose by LC-MS/MS analysis; assay type: ADME, organism-based; set-up: dose 2 mg/kg, route intravenous; details: in vivo, read-out: Vdss; summary of the method: as §2
[5] = Half life in CD-1 mouse at 2 mg/kg, iv administered as single bolus dose by LC-MS/MS analysis; assay type: ADME, organism-based; set-up: dose 2 mg/kg, route intravenous; details: in vivo; summary of the method: as §2
[6] = Ratio of drug level in blood to plasma in CD-1 mouse at 1 uM treated 20 mins after amide hydrolysis inhibitor DFP challenge measured after 1 hr by LC-MS/MS analysis; assay type: ADME; details: whole blood
Summary of the method: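 Fresh whole blood pre-incubated 20 min with 100 µM DFP, warmed to 37 °C, spiked to 1 µM, incubated 1 h, then plasma separated; reference plasma spiked at 1 µM. Extracted with 6 volumes acetonitrile/IS, LC-MS/MS; ratio = reference plasma peak area / treated plasma peak area.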

Plasma [7] = test: Drug metabolism in CD-1 mouse plasma assessed as hydrolysis metabolite formation rate by LC-MS/MS analysis; assay type: ADME, cell-free; details: for Km: read-out: Km(app)
Summary of the method: (§3)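 Mouse plasma depletion kinetics at 37 °C, substrate range 0.0023–5 µM, up to 3 h; samples quenched into acetonitrile/tolbutamide, LC-MS/MS. CLint per concentration from t1/2; apparent Vmax and Km fitted by nonlinear regression to Michaelis-Menten, formation rate simulated from fit; mean of two replicates.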

[8] = Drug metabolism in CD-1 mouse liver microsomes assessed as hydrolysis metabolite formation rate by LC-MS/MS analysis; assay type: ADME; details: for Km: read-out: Km(app); summary of the method: as §1
[9] = Mean residence time in CD-1 mouse at 2 mg/kg, iv administered as single bolus dose by LC-MS/MS analysis; assay type: ADME, organism-based; set-up: dose 2 mg/kg, route intravenous; details: in vivo; summary of the method: as §2
[10] = Fraction unbound in CD-1 mouse plasma after 7 hrs by equilibrium dialysis method; assay type: ADME, cell-free
Summary of the method: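 Mouse plasma pre-treated 20 min with 100 µM DFP to block hydrolysis, spiked at 0.1, 0.5 or 2 µM, equilibrium dialysis against PBS for 7 h at 37 °C, 5% CO2, triplicate; matrix-matched samples extracted with acetonitrile/IS, LC-MS/MS; fu = buffer/plasma concentration.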

[11] = In vitro half life in CD-1 mouse plasma at 0.83 uM by LC-MS/MS analysis; assay type: ADME, cell-free
Summary of the method: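 Screening stability: compound at 0.83 µM in mouse plasma at 37 °C, up to 3 h; timed aliquots quenched into acetonitrile with tolbutamide IS, centrifuged, LC-MS/MS; half-life from depletion, CLint = (0.693/t1/2)/plasma concentration.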

[12] = Fraction unbound in CD-1 mouse liver microsomes after 7 hrs by equilibrium dialysis method; assay type: ADME
Summary of the method: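 Equilibrium dialysis of 0.25 mg/mL mouse liver microsomes in phosphate buffer against PBS, 7 h at 37 °C, 5% CO2, test compound 0.1, 0.5 or 2 µM, triplicate; LC-MS/MS; fraction unbound = buffer/microsome concentration.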

Plasma [13] = test: Drug metabolism in CD-1 mouse plasma assessed as maximum intrinsic clearance for hydrolysis metabolite formation by LC-MS/MS analysis; assay type: ADME, cell-free; summary of the method: as §3

Vmax(app) [1] [pmol/min/mg] | Km [1] [µM] | clearance [2] [mL/min/kg] | AUC(0-inf) [3] [µM·h] | Vd [4] [L/kg] | half-life [5] [h] | blood plasma ratio at 1 h, 1 µM [6] | Vmax(app) (Plasma [7]) [pmol/min/mL] | Km (Plasma [7]) [µM] | Vmax(app) [8] [pmol/min/mg] | Km [8] [µM] | MRT [9] [h] | fraction unbound at 7 h [10] | half-life at 0.83 µM [11] [h] | fraction unbound at 7 h [12] | CL (Plasma [13]) [uL/min.ml] | Structure (SMILES)
143 | 0.936 | 58.5 | 0.957 | 4.49 | 1.01 | 0.9 | 3.81 | 0.357 | 5.12 | 0.0292 | 1.28 | 0.046 | 2.9 | 0.53 | 10.7 | CC(C)NC(=O)[C@H]1CC[C@@H](n2/c(=N/C(=O)c3cc(F)cc(F)c3)[nH]c3ccc(CN4CCC(C(C)(C)O)CC4)cc32)CC1
194 | 1.95 | 44.3 | 1.2 | 7.78 | 2.2 | 0.9 | 1.14 | 0.68 | 5.38 | 0.261 | 2.92 | 0.012 | 8.5 | 0.22 | 1.68 | CC(C)NC(=O)[C@H]1CC[C@@H](n2/c(=N/C(=O)c3cccc(C(F)(F)F)c3)[nH]c3ccc(CN4CCC(C(C)(C)O)CC4)cc32)CC1
